Screens as filed in PubChem.
ASAP1 inh: inhibitors of human ASAP1 ArfGAP activity, primary screen, biochemical, fluorescence polarization; inhibition, % at 16.5 µM; AID 624377, 2012; 360,000 tested, 0.19% active; ASAP1-stimulated ARF1 GTP hydrolysis, GDP FP detection; in the data active = inhibition above about 25%;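 also: 0% = vehicle with enzyme and substrate and 100% = no enzyme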
Target sequence (Q9ULH1 325-724 limits assumed): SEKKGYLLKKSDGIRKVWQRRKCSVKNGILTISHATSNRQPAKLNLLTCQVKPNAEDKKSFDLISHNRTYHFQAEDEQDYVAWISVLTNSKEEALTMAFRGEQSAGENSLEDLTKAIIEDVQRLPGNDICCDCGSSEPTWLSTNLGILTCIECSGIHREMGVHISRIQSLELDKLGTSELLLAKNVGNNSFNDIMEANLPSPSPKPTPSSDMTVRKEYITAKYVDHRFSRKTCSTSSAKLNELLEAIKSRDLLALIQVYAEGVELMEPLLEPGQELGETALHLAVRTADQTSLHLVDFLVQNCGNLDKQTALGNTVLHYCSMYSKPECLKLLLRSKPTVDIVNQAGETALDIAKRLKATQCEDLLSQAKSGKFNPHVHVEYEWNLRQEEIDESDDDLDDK
Calb FLC: C. albicans growth inhibition with fluconazole, primary screen, CaCi-2 strain, Alamar Blue fluorescence; C. albicans CaCi-2 + fluconazole, 48 h; growth inhibition, % (concentration not given with the values); 300,000 tested, 0.57% active; AID 1979, 2009;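 active = growth inhibition above about 58% in most replicates, limit read from the data, passing the limit was not always enough; inconclusive = exactly half the replicates above a set limit; inactive = most replicates below a set limit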;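 also: all wells also contain fluconazole at 8 µg/ml as a sub-toxic cotreatment; 0% = median of DMSO wells and 100% = median of geldanamycin control wells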
ARFGAP1 inhibitor: inhibitors of rat ARFGAP1 GAP activity, primary screen, biochemical, fluorescence polarization, GDP tracer; inhibition, % at 16.5 µM; ADP-ribosylation factor GTPase-activating protein 1 (Rattus norvegicus), Q62848; AID 651572, 2012; Arfgap1-stimulated ARF1 GTP hydrolysis, GDP FP detection; 360,000 tested, 0.26% active;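 active = inhibition above a per-plate limit, mean inhibition of low control wells plus 3 SD, cut at about 25% in these data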;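 also: 0% = DMSO wells with enzyme and 100% = wells lacking Arfgap1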
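Material: rat Arfgap1 catalytic domain, aa 1-136; also added: human ARF1(Δ1-17)-GTP substrate; compound dosing: one concentration, 16.5 µM, DMSO 1.26%; incubation: GTP hydrolysis reaction 2 h at 25 °C; measured by: Tracer-displacement fluorescence polarization with EDTA stop, 620/688 nm; evaluation: % inhibition from polarization; repeats: one replicate per compound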
IMP-1 inh: IMP-1 metallo-beta-lactamase inhibitors, primary screen, biochemical, epi-absorbance readout, Pseudomonas aeruginosa enzyme | purified IMP-1, nitrocefin hydrolysis, epi-absorbance fluorescence | inhibition, % at 5.6 µM | 290,000 tested, 0.45% active | AID 1556, 2009;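 active = inhibition above the mean plus 3 SD of all compounds in the same screening run, cut at about 4.5% in these data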;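 also: 0% = IMP-1 with DMSO and 100% = DMSO wells lacking enzyme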
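Assay system: purified recombinant IMP-1 beta-lactamase. Input: IMP-1 0.2 nM before substrate addition. Buffer or medium: Zinc- and detergent-supplemented HEPES buffer, pH 7.1. Schedule: 25 °C, 15 min preincubation, 25 min reaction. Signal: Epi-absorbance fluorescence, 480 nm excitation, 530 nm emission. Evaluation: percent inhibition from optical density relative to buffer-blank wells.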
PHOSPHO1 inh: PubChem AID 1565 | Phosphoethanolamine/phosphocholine phosphatase (Homo sapiens), Q8TCT1 | inhibition, % at 13.3 µM | recombinant PHOSPHO1, absorbance phosphatase assay | 290,000 tested, 1.1% active; in the data active = inhibition above about 60%
Target sequence (Q8TCT1 whole entry, looked up): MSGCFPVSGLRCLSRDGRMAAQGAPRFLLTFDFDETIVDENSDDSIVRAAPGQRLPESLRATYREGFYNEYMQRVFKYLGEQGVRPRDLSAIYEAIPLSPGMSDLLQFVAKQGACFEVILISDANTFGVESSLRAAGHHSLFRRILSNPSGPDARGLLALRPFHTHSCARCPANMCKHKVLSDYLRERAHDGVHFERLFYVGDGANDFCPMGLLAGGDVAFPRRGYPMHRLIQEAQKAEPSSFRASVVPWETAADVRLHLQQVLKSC
VIM-2 inhibitor: VIM-2 metallo-beta-lactamase inhibitors, primary screen, biochemical, epi-absorbance readout, Pseudomonas aeruginosa enzyme | inhibition, % at 5.6 µM | AID 1527, 2009 | 290,000 tested, 0.89% active | purified VIM-2, nitrocefin hydrolysis, epi-absorbance fluorescence;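 active = inhibition above the mean of all tested compounds plus 3 SD, cutoff set per screening run, cut at about 7.5% in these data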;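 also: red hydrolysis product quenches plate fluorescence so inhibitors raise well fluorescence; 0% = enzyme with DMSO and 100% = DMSO without enzyme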
Starred values were filed as active, the others as inactive; ? = inconclusive; / = no result given. Shown are actives, neighbours in structure and some others; about 2.6% of the full set was active somewhere.

SMILES	ASAP1 inh	Calb FLC	ARFGAP1 inhibitor	IMP-1 inh	PHOSPHO1 inh	VIM-2 inhibitor
COC(=O)[C@@H](N[C@H](/C=C/c1ccccc1)[C@@H](O)Cc1ccccc1)c1ccccc1	6	/	5	/	/	/
CC1CN(S(=O)(=O)c2cccc(C(=O)OCC(=O)Nc3ccc4c(c3)OCO4)c2)CC(C)O1 (stereo unspecified)	-9	/	-8	-3	62*	-2
COc1ccc(C(=O)CC(=O)c2ccc(C(C)(C)C)cc2)cc1	2	/	4	/	/	/
CC(=O)N1CCN(c2ccc(N3CCN(Cc4ccccc4)[C@@H](C)C3)c(C)c2)[C@H](C)C1	4	/	15	/	/	/
Cc1nnc2c(NC(C)C)nc3ccccc3n12	-1	0	-1	-3	-9	9.0*
Cc1ccc(C(=O)O/N=C/c2c(N3CCOCC3)n(C)c3ccccc23)cc1	16	110*	3	-2	12	-4
COCCN1CSC(=S)N(Cc2ccco2)C1	1	3	-2	-3	94*	-3
COC(=O)C1=C(C)N(Cc2ccc(Cl)cc2)C(=S)NC1c1ccccc1 (stereo unspecified)	9	/	1	/	/	/
COc1ccc(N2CCN(C(=O)CSc3nnc(-c4ccc5[nH]c(C)c(C)c5c4)o3)CC2)cc1	1	-14	-2	-4	64*	0
CCN(CC)c1ccc(NC(=O)c2ccco2)cc1	9	-7	-3	-3	61*	0
O=C(N=Nc1c(O)n(Cc2ccccc2)c2ccccc12)c1ccncc1	-1	-1	12	0	-3	11*
COc1cccc(C(=O)N[C@@H](Cc2cccnc2)C(=O)N2CCC[C@H]2C(=O)NCc2ccccc2)c1	-9	/	-12	/	/	/
Cc1c(C)c2cc(Cl)c(O)c(CN(C)C)c2oc1=O	-8	19	-1	1	20	-1
Cc1c(OCC(=O)NCC(O)c2ccccc2)ccc2c3c(c(=O)oc12)CCCC3 (stereo unspecified)	0	-4	2	-3	18	9.3*
O=C(N[C@@H](Cc1cccnc1)C(=O)N1CCC[C@H]1C(=O)NCCc1ccccc1Cl)c1ccc(Cl)cc1Cl	-7	/	-12	/	/	/
CCN(CC)Cc1c(O)c(Cl)cc2c3c(c(=O)oc12)CCCC3	-23	-2	-10	4	20	0
CN1OC[C@@H]2CN(C(=O)C3CCCCC3)[C@H](c3ccc(N4CCCCC4)cc3)C[C@@H]21	-4	/	-12	/	/	/
COc1ccc(Cl)c(-c2cc(C(=O)Nc3ccc(F)cc3)[nH]n2)c1	-19	/	-11	/	/	/
CCCCCc1ccc(OCCOCCn2c[n+](C)c3ccccc32)c(CCCCC)c1	/	104*	/	-1	3	-1
CC(C)OP(=O)(c1ccc(N(C)C)cc1)C(O)c1ccccc1 (stereo unspecified)	-7	98*	0	-3	17	-6
C=C1c2cc3c(cc2NC(=S)N1Cc1ccccc1)OCO3	3	-2	-3	1	70*	-1
Cc1cc2nc(C)n(CCCN)c2cc1C	3	26	8	-5	60*	1
CC1CCCCN1c1cc(C#N)c(C#N)cc1[N+](=O)[O-] (stereo unspecified)	3	-7	8	-3	19	-4
COc1ccc(-c2ccc3c(N)c(C(=O)c4ccc(OC)c(OC)c4)sc3n2)cc1	10	8	0	-4	63*	-3
CCCc1cc(C(=O)NNC(=S)NCc2ccccc2)cs1	5	0	-6	-4	-41	-3
SMILES	ASAP1 inh	Calb FLC	ARFGAP1 inhibitor	IMP-1 inh	PHOSPHO1 inh	VIM-2 inhibitor
COc1ccccc1C(=O)NC1CCCCN(C)C1=O (stereo unspecified)	6	/	-9	/	/	/
CC(C)C[C@H](NC(=O)c1ccc(Cl)c(Cl)c1)C(=O)N1CCC[C@H]1C(=O)NCc1ccccc1	-3	/	-6	/	/	/
CC(=O)NC(c1ccc(F)c(F)c1)c1nc(-c2cccc(C(=O)O)c2)cs1 (stereo unspecified)	-3	/	-1	/	/	/
CC(O)(c1ccccc1)c1nc(-c2cccc(C#N)c2)cs1 (stereo unspecified)	3	/	17	/	/	/
N#CC1=C2SCN(Cc3ccccc3)CN2C(=O)CC1c1ccccc1F (stereo unspecified)	/	0	/	-2	83*	0
Cc1[nH]c2ccccc2c1Cc1nnc(SCC(N)=O)o1	4	0	9	9.6*	2	0
NCC12CC3CC(C1)CC(CN)(C3)C2	4	0	-7	-2	-4	-1
Cc1ccc2nc3c(c(Nc4cccc(O)c4)c2c1)CCC3	20	-1	-2	-2	22	9.4*
COc1cc([N+](=O)[O-])cc(/C=N/NC(=O)c2cc(-c3ccccc3)nc3ccccc23)c1O	21	89*	0	-4	-3	-4
O=C(C(=O)N1CCC(CNC(=O)c2ccccc2F)CC1)c1cc2ccccc2o1	-2	/	9	/	/	/
O=C(Nc1ccc(F)c(Cl)c1)NC1CC1	-5	83*	8	-2	30	-2
CCn1c(=O)c2cc(C(=O)N3CCN(C)CC3)sc2c2ccccc21	1	-5	0	-2	10	9.0*
O=C1c2cccc3cccc(c23)C(c2nc3ccccc3[nH]2)N1C1CC1 (stereo unspecified)	7	/	16	/	/	/
CC1(C)Cc2c(c(-c3ccco3)nc3sc4c(NCCCO)ncnc4c23)CO1	-4	16	-7	9.3*	13	1
COC(=O)C1=C(C)N(C)C(=NCc2ccc3c(c2)OCO3)NC1c1cccc(F)c1 (stereo unspecified)	-7	/	-2	/	/	/
COc1cccc(CC(=O)N2CCN(C(=O)C(=O)c3ccc(OC)c(OC)c3)CC2)c1	7	/	6	/	/	/
CCCCCCC(=O)NN1CCN(C)CC1	10	13	1	8.0*	-6	-4
CCOC(=O)C1=C(C(=O)OCC)C2N(Cc3ccc(C#N)cc3)c3ccccc3[C@@]23C[C@@H](C(=O)OC)N(S(=O)(=O)c2ccc(C)cc2)C3=N1 (stereo partly specified)	-9	/	1	/	/	/
COc1cc(OC)c(OC)cc1/C=C1\Oc2cc(OCC(=O)N3Cc4ccccc4C[C@H]3C(=O)O)ccc2C1=O	/	13	/	3	23	12*
CCCc1cc(=O)oc2c(C)c(OCC(=O)NCCN3CCOCC3)ccc12	-2	-3	0	0	15	3
COc1ccccc1NC(=S)NCc1ccco1	11	-2	-5	0	62*	-4
CCc1c(C)[nH]n(-c2ccc(Oc3ccccc3)c(S(=O)(=O)O)c2)c1=O	/	/	/	-1	65*	-1
CCOC(=O)CNS(=O)(=O)c1cc(-c2n[nH]c(=O)c3ccccc23)ccc1C	-4	7	4	-1	-13	2
